According to ChEMBL document CHEMBL5325438 (Eur J Med Chem, 2023):
Activity calls are given as the source filed them. Square brackets hold non-standard residues; d marks the D form. Peptide text beside a SMILES is read from it. * marks the point of attachment. Cav = NC(N)=NOCC[C@H](N)C(=O)O; Tle = CC(C)(C)[C@H](N)C(=O)O; X1 = C[C@@H](CCCCN)C(=O)*

Key:
[1] = target: T1, Neurotensin receptor type 1 (Homo sapiens, UniProt P30989); assay: Binding affinity to human NTSR1 transfected in HEK293 cells assessed as inhibition constant incubated for 60 mins in the presence of [Leu3H]NT(8-13) by radioligand competition binding assay; type: cell-based
[2] = test system: HT-29; assay: Cytotoxicity against human HT-29 cells assessed as reduction in cell viability at 0.1 to 100 uM incubated for 24 hrs by MTT assay; type: toxicity, cell-based; conditions: ht-29, 24 h, dose 0.1-100 µM
Method in brief: (§1)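 HepG2, MDA-MB-231 and HT-29 cells grown in DMEM/10% FBS with penicillin/streptomycin at 37 °C, 5% CO2. Exponential-phase cells seeded at 5000/well, left overnight, then exposed 24 h to peptide at 0.1–100 μM (from 1.0 mM PBS pH 7.4 stocks). Viability by MTT, as % of untreated control ± SD.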

[3] = target: Neurotensin receptor type 2 (Homo sapiens, UniProt O95665); assay: Binding affinity to human NTSR2 transfected in HEK293 cells assessed as inhibition constant incubated for 60 mins in the presence of [Leu3H]NT(8-13) by radioligand competition binding assay; type: cell-based
Method in brief: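 IC50 from nonlinear regression, converted to Ki by Cheng–Prusoff; protein by Lowry. Means ± SEM of three (NTS1R) or four to five (NTS2R) experiments, each in triplicate. SI = Ki(NTS1R)/Ki(NTS2R).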

[4] = target: T1, Neurotensin receptor type 1; assay: Agonist activity at human NTSR1 expressed in HEK293 cells assessed as Galphaq-mediated modulation of IP production by measuring maximal efficacy incubated for 90 mins by IP-one HTRF assay relative to full effect of (2S)-2-[[(2S,3S)-2-[[(2S)-2-[[(2S)-1-[(2S)-2-[[(2S)-2-amino-5-guanidino-pentanoyl]amino]-5-guanidino-pentanoyl]pyrrolidine-2-carbonyl]amino]-3-(4-hydroxyphenyl)propanoyl]amino]-3-methyl-pentanoyl]amino]-4-methyl-pentanoic acid; type: functional, cell-based; conditions: filed as agonist
[5] = test system: MDA-MB-231; assay: Cytotoxicity against human MDA-MB-231 cells assessed as reduction in cell viability at 0.1 to 100 uM incubated for 24 hrs by MTT assay; type: toxicity, cell-based; conditions: mda-mb-231, 24 h, dose 0.1-100 µM; method in brief: as §1
[6] = target: T1, Neurotensin receptor type 1; assay: Agonist activity at human NTSR1 expressed in HEK293 cells assessed as Galphaq-mediated modulation of IP production incubated for 90 mins by IP-one HTRF assay; type: functional, cell-based
[7] = test system: HepG2; assay: Cytotoxicity against human HepG2 cells assessed as reduction in cell viability at 0.1 to 100 uM incubated for 24 hrs by MTT assay; type: toxicity, cell-based; conditions: hepg2, 24 h, dose 0.1-100 µM; method in brief: as §1
[8] = test system: Mus musculus; assay: Neuroprotective activity against MPTP-induced neurotoxicity in BALB/c albino mouse model assessed as alleviation of MPTP-induced nigrostriatal dopaminergic neuronal damage by measuring increase in number of TH-postivie neurons in substantia nigra at 10 mg/kg, ip preadministered with compound for 1 hrs followed by MPTP addition and measured 11 days after first MPTP addition by immunohistological staining analysis (reference value: 66 +/- 1.41%); type: functional; conditions: time 265 hrs
Method in brief: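 Same dosing as the behavioural study (peptide 10 mg/kg i.p., then MPTP 30 mg/kg i.p. 60 min later, 5 days; n = 5). Brains taken on day 11, fixed in 10% paraformaldehyde (pH 7.4, 0.1 M phosphate) overnight at 4 °C and paraffin-embedded. Substantia nigra sections stained with rabbit anti-TH (1:500). TH-positive cells counted, as % of saline control; ANOVA/Dunnett.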

[9] = test system: Mus musculus; assay: Neuroprotective activity against MPTP-induced Parkinson's disease BALB/c albino mouse model assessed as restoration of motor function by measuring increase in hanging time value at 10 mg/kg, ip preadministered with compound for 1 hrs followed by MPTP addition and measured 10 days after first MPTP addition by hanging test relative to control; type: functional; conditions: time 241 hrs
Method in brief: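 Male BALB/c mice, 8–10 weeks old, 30–35 g, n = 5/group, trained 3 days on a horizontal wire (55 cm, 2.0 mm diameter, 37 cm high). Peptide 10 mg/kg i.p. daily for 5 days, with MPTP 30 mg/kg i.p. given 60 min later; saline controls. Hanging time tested on day 10; one-way ANOVA with Dunnett's test; mean ± SEM.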

[10] = test system: Mus musculus; assay: Neuroprotective activity against MPTP-induced Parkinson's disease BALB/c albino mouse model assessed as restoration of step-through latency values at 10 mg/kg, ip preadministered with compound for 1 hrs followed by MPTP addition and measured 10 days after first MPTP addition by step-through passive avoidance test; type: functional, organism-based; conditions: time 241.0 hrs
Method in brief: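 Male BALB/c mice (8–10 weeks, 30–35 g), n = 5/group, were dosed i.p. once daily for 5 days with peptide (10 mg/kg), then MPTP (30 mg/kg) 60 min later; controls received saline or MPTP alone. On day 10, the latency to enter the dark compartment was recorded (cut-off 180 s). Data are mean ± SEM, analysed by one-way ANOVA/Dunnett versus saline and MPTP groups.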

[11] = Stability of compound in PBS buffer assessed as parent compound remaining at pH 2.0 measured after 30 days by RP-HPLC/UV/Vis spectroscopic analysis; type: physicochemical; conditions: time 30 day, read-out: Stability
Method in brief: (§2)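 Peptide at 50 μM in PBS at pH 2.0 or 7.4, stored at room temperature and 37 °C for 30 days; % peptide remaining reported.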

[12] = Toxicity in MPTP-induced parkinsons's disease BALB/c albino mouse model assessed as body weight loss at 10 mg/kg, ip preadministered with compound for 1 hrs followed by MPTP-addition and measured 5 days after first MPTP addition; type: organism-based; conditions: in vivo, 121 h
Method in brief: (§3)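 Male BALB/c mice (n = 5/group) given peptide 10 mg/kg i.p. daily for 5 days, each dose followed 60 min later by MPTP 30 mg/kg i.p.; saline controls. Body weight recorded on days 1, 5 and 10.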

[13] = test system: HT-29; assay: Cytotoxicity against human HT-29 cells assessed as reduction in cell viability at 100 uM incubated for 24 hrs by MTT assay relative to control; type: toxicity, cell-based; conditions: ht-29, 24 h; method in brief: as §1
[14] = Toxicity in MPTP-induced parkinsons's disease BALB/c albino mouse model assessed as body weight loss at 10 mg/kg, ip preadministered with compound for 1 hrs followed by MPTP-addition and measured 10 days after first MPTP addition; type: organism-based; conditions: in vivo, 241 h; method in brief: as §3
[15] = test system: MDA-MB-231; assay: Cytotoxicity against human MDA-MB-231 cells assessed as reduction in cell viability at 100 uM incubated for 24 hrs by MTT assay relative to control; type: toxicity, cell-based; conditions: mda-mb-231, 24 h; method in brief: as §1
[16] = test system: HepG2; assay: Cytotoxicity against human HepG2 cells assessed as reduction in cell viability at 100 uM incubated for 24 hrs by MTT assay relative to control; type: toxicity, cell-based; conditions: hepg2, 24 h; method in brief: as §1
[17] = Permeability of compound in PBS buffer at pH 7.4 at 100 uM incubated for 4 hrs by PAMPA-BBB assay; type: ADME; conditions: read-out: permeability
Method in brief: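 PAMPA-BBB with peptide at 100 μM in PBS, donor and acceptor both pH 7.4, 4 h at room temperature. Effective permeability Pe (×10⁻⁶ cm/s) and −log Pe reported as mean ± SEM of three independent experiments.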

[18] = Stability of compound in PBS buffer assessed as parent compound remaining at pH 7.4 incubated for 24 hrs by UV/Vis spectroscopic analysis; type: physicochemical; conditions: read-out: Stability
Method in brief: (§4)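 Peptide at 50 μM in PBS at pH 2.0 or 7.4, kept at 37 °C; short-term stability over 0–24 h followed by UV/Vis spectroscopy; % remaining reported.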

[19] = Stability of compound in PBS buffer assessed as parent compound remaining at pH 2.0 incubated for 24 hrs by UV/Vis spectroscopic analysis; type: physicochemical; conditions: read-out: Stability; method in brief: as §4
[20] = Stability of compound in PBS buffer assessed as parent compound remaining at pH 7.4 measured after 30 days by RP-HPLC/UV/Vis spectroscopic analysis; type: physicochemical; conditions: time 30 day, read-out: Stability; method in brief: as §2
[21] = organism: Homo sapiens; assay: Selectivity index, ratio of Ki for human NTSR1 transfected in HEK293 cells in the presence of [Leu3H]NT(8-13) to Ki for human NTSR2 transfected in HEK293 cells in the presence of [Leu3H]NT(8-13); type: cell-based
Method in brief: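 Membranes from HEK293(T) cells transiently transfected with hNTS1R or hNTS2R; competition binding against [³H]NT(8–13). IC50 from nonlinear regression, converted to Ki by Cheng–Prusoff; protein by Lowry. Means ± SEM of three (NTS1R) or four to five (NTS2R) experiments, each in triplicate. SI = Ki(NTS1R)/Ki(NTS2R).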

[22] = target: T1, Neurotensin receptor type 1; assay: Binding affinity to human NTS1R assessed as dissociation constant

T1 sequence (P30989 whole entry): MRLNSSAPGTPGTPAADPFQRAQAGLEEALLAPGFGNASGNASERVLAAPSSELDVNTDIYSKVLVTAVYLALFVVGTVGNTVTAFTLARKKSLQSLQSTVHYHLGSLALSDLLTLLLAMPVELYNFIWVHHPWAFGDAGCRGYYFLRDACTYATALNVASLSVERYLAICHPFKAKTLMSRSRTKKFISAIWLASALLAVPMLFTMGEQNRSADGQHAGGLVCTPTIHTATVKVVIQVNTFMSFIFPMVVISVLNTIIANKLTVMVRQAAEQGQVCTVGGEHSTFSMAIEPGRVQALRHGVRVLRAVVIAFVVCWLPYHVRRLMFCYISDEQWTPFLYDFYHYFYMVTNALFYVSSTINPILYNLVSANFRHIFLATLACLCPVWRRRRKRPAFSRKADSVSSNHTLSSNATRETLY
Sequence of Neurotensin receptor type 2 (O95665 whole entry): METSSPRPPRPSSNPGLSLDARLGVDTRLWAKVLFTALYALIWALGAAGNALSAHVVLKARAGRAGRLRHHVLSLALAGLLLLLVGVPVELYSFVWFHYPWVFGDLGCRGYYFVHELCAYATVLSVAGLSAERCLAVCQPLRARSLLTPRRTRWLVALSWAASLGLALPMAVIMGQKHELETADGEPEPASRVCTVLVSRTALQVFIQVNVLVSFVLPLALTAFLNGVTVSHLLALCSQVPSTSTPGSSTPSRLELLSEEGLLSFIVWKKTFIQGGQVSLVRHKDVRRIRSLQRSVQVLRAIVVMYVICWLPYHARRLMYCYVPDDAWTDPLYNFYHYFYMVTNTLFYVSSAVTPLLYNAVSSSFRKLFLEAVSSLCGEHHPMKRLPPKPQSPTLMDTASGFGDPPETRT

CC[C@H](C)[C@H](NC(=O)[C@H](Cc1ccc(O)cc1)NC(=O)[C@@H]1CCCN1)C(=O)N[C@@H](CC(C)C)C(=O)O (H-PYIL-OH)
Ki [1]: > 50000 nM
Activity [2]: Non-Toxic
Ki [3]: > 50000 nM
Emax [4]: 100%
Activity [5]: Non-Toxic
EC50 [6]: 3200 nM
Activity [7]: Non-Toxic

CC[C@H](C)[C@H](NC(=O)[C@H](Cc1ccc(O)cc1)NC(=O)[C@@H]1CCCN1C(=O)[C@H](CCCN=C(N)N)NC(=O)[C@@H](N)CCON=C(N)N)C(=O)N[C@@H](CC(C)C)C(=O)O
Activity [2]: Non-Toxic
Activity [5]: Non-Toxic
Activity [7]: Non-Toxic

CC[C@H](C)[C@H](NC(=O)[C@H](Cc1ccc(O)cc1)NC(=O)[C@@H]1CCCN1C(=O)[C@H](CCCNC(=N)N)NC(=O)[C@@H](N)CCCNC(=N)N)C(=O)N[C@@H](CC(C)C)C(=O)O
Activity [8]: 77.5%
Activity [9]: 31%
Activity [10]: Active
Activity [2]: Non-Toxic
remaining at 720 h [11]: > 97%
Activity [12]: Toxic
viability [13]: 90.7%
Activity [14]: Non-Toxic
viability [15]: 93.3%
Activity [5]: Non-Toxic
viability [16]: 96%
Papp at 4 h, 100 µM [17]: 0.64 ×10⁻⁶ cm/s
remaining at 24 h [18]: 100%
remaining at 24 h [19]: 100%
Activity [7]: Non-Toxic
remaining at 720 h [20]: 100%

CC[C@H](C)[C@H](NC(=O)[C@H](Cc1ccc(O)cc1)NC(=O)[C@@H]1CCCN1C(=O)[C@H](CCON=C(N)N)NC(=O)[C@@H](N)CCCN=C(N)N)C(=O)N[C@@H](CC(C)C)C(=O)O
remaining at 720 h [11]: > 94%
viability [13]: 88.9%
viability [15]: 97.7%
viability [16]: 99.8%
Papp at 4 h, 100 µM [17]: 0.89 ×10⁻⁶ cm/s
remaining at 24 h [18]: 100%
remaining at 24 h [19]: 100%
remaining at 720 h [20]: > 95%

CC[C@H](C)[C@H](NC(=O)[C@H](Cc1ccc(O)cc1)NC(=O)[C@@H]1CCCN1C(=O)[C@H](CCON=C(N)N)NC(=O)[C@@H](N)CCON=C(N)N)C(=O)N[C@@H](CC(C)C)C(=O)O
Activity [2]: Non-Toxic
Activity [5]: Non-Toxic
Activity [7]: Non-Toxic

CC[C@H](C)[C@H](NC(=O)[C@H](Cc1ccc(O)cc1)NC(=O)[C@@H]1CCCN1C(=O)[C@H](CCON=C(N)N)NC(=O)[C@@H](N)CCCCN)C(=O)N[C@@H](CC(C)C)C(=O)O (H-K[Cav]PYIL-OH)
Activity [8]: 90%
Ki [1]: 6.9 nM
Activity [9]: 87%
Activity [10]: Active
Ratio Ki [21]: 1.06
remaining at 720 h [11]: > 97%
Ki [3]: 6.5 nM
Activity [12]: Toxic
viability [13]: 94.6%
Emax [4]: 97%
Activity [14]: Non-Toxic
viability [15]: 97.3%
EC50 [6]: 0.82 nM
viability [16]: 95.1%
Papp at 4 h, 100 µM [17]: 2.81 ×10⁻⁶ cm/s
remaining at 24 h [18]: 100%
remaining at 24 h [19]: 100%
remaining at 720 h [20]: > 100%

CC(C)C[C@H](NC(=O)[C@@H](NC(=O)[C@H](Cc1ccc(O)cc1)NC(=O)[C@@H]1CCCN1C(=O)[C@H](CCCNC(=N)N)NC(=O)[C@@H](C)CCCCN)C(C)(C)C)C(=O)O (X1-RPY[Tle]L-OH)
Kd [22]: 5.71 nM

CC[C@H](C)[C@H](NC(=O)[C@H](Cc1ccc(O)cc1)NC(=O)[C@@H]1CCCN1C(=O)[C@H](CCCCN)NC(=O)[C@@H](N)CCON=C(N)N)C(=O)N[C@@H](CC(C)C)C(=O)O (H-[Cav]KPYIL-OH)
Ki [1]: 15 nM
Ratio Ki [21]: 1.07
Activity [2]: Non-Toxic
Ki [3]: 14 nM
Emax [4]: 99%
Activity [5]: Non-Toxic
EC50 [6]: 0.85 nM
Activity [7]: Non-Toxic
